ChEMBL document CHEMBL1687913, “Structure-activity relationship, conformational and biological studies of temporin L analogues” (J Med Chem, 2011)
Converted amounts (≈) assume the structure as drawn. Where a SMILES comes first, the peptide text is derived from it.

Legend:
[1] = test system: Staphylococcus epidermidis; assay: Antibacterial activity against Staphylococcus epidermidis ATCC 12228 after 18 to 20 hrs by microbroth dilution method; assay type: functional
Outline: (§1)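 CLSI microbroth dilution, adapted. Mid-log bacteria, 2 × 10^6 CFU/mL in Mueller-Hinton broth, mixed 1:1 with MH broth holding peptide in serial 2-fold dilutions in 20% ethanol (0.75-48 μM). Incubated 18-20 h at 37 °C; growth read as A600. MIC is the lowest concentration giving 100% growth inhibition.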

[2] = Toxicity in human erythrocytes assessed as hemolysis at 12 uM after 40 mins; assay type: cell-based, Erythrocyte; conditions: read-out: Activity
Outline: (§2)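 Human red blood cells suspended in 0.9% (w/v) NaCl and incubated 40 min at 37 °C with gentle mixing with serial 2-fold peptide dilutions (peptide predissolved in 20% ethanol). Spun 5 min at 900g; supernatant read at 415 nm. Cells lysed in distilled water set the 100% lysis reference.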

Pseudomonas aeruginosa [3] = assay: Antibacterial activity against Pseudomonas aeruginosa ATCC 15692 after 18 to 20 hrs by microbroth dilution method; assay type: functional; outline: as §1
Staphylococcus capitis = assay: Antibacterial activity against Staphylococcus capitis after 18 to 20 hrs by microbroth dilution method; assay type: functional; outline: as §1
Staphylococcus aureus [4] = assay: Antibacterial activity against Staphylococcus aureus ATCC 25923 after 18 to 20 hrs by microbroth dilution method; assay type: functional; outline: as §1
Escherichia coli [5] = assay: Antibacterial activity against Escherichia coli D21 after 18 to 20 hrs by microbroth dilution method; assay type: functional; outline: as §1
[6] = Toxicity in human erythrocytes assessed as hemolysis at 3 uM after 40 mins; assay type: cell-based, Erythrocyte; conditions: read-out: Activity; outline: as §2
Streptococcus pyogenes = assay: Antibacterial activity against Streptococcus pyogenes ATCC 21547 after 18 to 20 hrs by microbroth dilution method; assay type: functional; outline: as §1
Pseudomonas aeruginosa [7] = assay: Antibacterial activity against Pseudomonas aeruginosa ATCC 27853 after 18 to 20 hrs by microbroth dilution method; assay type: functional; outline: as §1
[8] = Toxicity in human erythrocytes assessed as hemolysis at 6 uM after 40 mins; assay type: cell-based, Erythrocyte; conditions: read-out: Activity; outline: as §2
Saccharomyces cerevisiae = assay: Antifungal activity against Saccharomyces cerevisiae after 18 to 20 hrs by microbroth dilution method; assay type: functional
Outline: (§3)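 Yeasts tested by adapted CLSI microbroth dilution in Winge medium. Peptide given in serial 2-fold dilutions (0.75-48 μM, made in 20% ethanol). Incubation 18-20 h at 30 °C, read at A600. MIC taken as the concentration giving complete (100%) growth inhibition.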

Acinetobacter junii = assay: Antibacterial activity against […] Acinetobacter junii RT-4 after 18 to 20 hrs by microbroth dilution method; assay type: functional; outline: as §1
[9] = test system: Schizosaccharomyces pombe; assay: Antifungal activity against Schizosaccharomyces pombe after 18 to 20 hrs by microbroth dilution method; assay type: functional; outline: as §3
Pseudomonas syringae = assay: Antibacterial activity against Pseudomonas syringae pv tobaci after 18 to 20 hrs by microbroth dilution method; assay type: functional; outline: as §1
Priestia megaterium = assay: Antibacterial activity against Bacillus megaterium Bm11 after 18 to 20 hrs by microbroth dilution method; assay type: functional; outline: as §1
Acinetobacter baumannii = assay: Antibacterial activity against Acinetobacter baumannii ATCC 19606 after 18 to 20 hrs by microbroth dilution method; assay type: functional; outline: as §1
Enterococcus faecalis = assay: Antibacterial activity against Enterococcus faecalis ATCC 29212 after 18 to 20 hrs by microbroth dilution method; assay type: functional; outline: as §1
[10] = Toxicity in human erythrocytes assessed as hemolysis at 1.5 uM after 40 mins; assay type: cell-based, Erythrocyte; conditions: read-out: Activity; outline: as §2
Staphylococcus aureus [11] = assay: Antibacterial activity against Staphylococcus aureus Cowan I after 18 to 20 hrs by microbroth dilution method; assay type: functional; outline: as §1
[12] = test system: Yersinia pseudotuberculosis; assay: Antibacterial activity against Yersinia pseudotuberculosis YPIII after 18 to 20 hrs by microbroth dilution method; assay type: functional
Outline: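 Broth microdilution adapted from CLSI. Mid-log bacteria at 2 × 10^6 CFU/mL in Mueller-Hinton broth were mixed 1:1 with MH broth containing peptide in serial 2-fold dilutions (peptide in 20% ethanol), 0.75-48 μM. Plates were incubated 18-20 h at 37 °C and growth was read as A600. MIC is the concentration giving 100% growth inhibition.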

Escherichia coli [13] = assay: Antibacterial activity against Escherichia coli ATCC 25922 after 18 to 20 hrs by microbroth dilution method; assay type: functional; outline: as §1
Candida albicans = assay: Antifungal activity against Candida albicans ATCC 10231 after 18 to 20 hrs by microbroth dilution method; assay type: functional; outline: as §3
[14] = Toxicity in human erythrocytes assessed as hemolysis at 24 uM after 40 mins; assay type: cell-based, Erythrocyte; conditions: read-out: Activity; outline: as §2

Compound | MIC [1] | hemolysis at 40 min, 12 µM [2] | MIC (Pseudomonas aeruginosa [3]) | MIC (Staphylococcus capitis) | MIC (Staphylococcus aureus [4]) | MIC (Escherichia coli [5]) | hemolysis at 40 min, 3 µM [6] | MIC (Streptococcus pyogenes) | MIC (Pseudomonas aeruginosa [7]) | hemolysis at 40 min, 6 µM [8] | MIC (Acinetobacter junii) | MIC [9] | MIC (Pseudomonas syringae) | MIC (Priestia megaterium) | MIC (Acinetobacter baumannii) | MIC (Enterococcus faecalis) | hemolysis at 40 min, 1.5 µM [10] | MIC (Staphylococcus aureus [11]) | MIC [12] | MIC (Escherichia coli [13]) | further results
CC[C@H](C)[C@H](NC(=O)[C@H](CCCNC(=N)N)NC(=O)CNC(=O)[C@H](CC(C)C)NC(=O)[C@H](Cc1ccccc1)NC(=O)[C@H](CCCNC(=N)N)NC(=O)[C@H](CO)NC(=O)[C@H](Cc1ccccc1)NC(=O)[C@H](Cc1c[nH]c2ccccc12)NC(=O)[C@H](CCCNC(=N)N)NC(=O)[C@@H](NC(=O)[C@@H](N)Cc1ccccc1)C(C)C)C(=O)N[C@@H](CC(C)C)C(N)=O (H-FVRWFSRFLGRIL-NH2) | 6 µM (≈ 10.2 µg/mL) | 92% | 24 µM (≈ 40.7 µg/mL) | 6 µM (≈ 10.2 µg/mL) | 6 µM (≈ 10.2 µg/mL) | 24 µM (≈ 40.7 µg/mL) | 14% | 3 µM (≈ 5.09 µg/mL) | 24 µM (≈ 40.7 µg/mL) | 43% | 12 µM (≈ 20.4 µg/mL) | 12 µM (≈ 20.4 µg/mL) | 6 µM (≈ 10.2 µg/mL) | 3 µM (≈ 5.09 µg/mL) | 6 µM (≈ 10.2 µg/mL) | 24 µM (≈ 40.7 µg/mL) | 6% | 6 µM (≈ 10.2 µg/mL) | 6 µM (≈ 10.2 µg/mL) | 48 µM (≈ 81.4 µg/mL) | MIC (Saccharomyces cerevisiae): 24 µM (≈ 40.7 µg/mL); MIC (Candida albicans): 24 µM (≈ 40.7 µg/mL); hemolysis at 40 min, 24 µM [14]: 100%
CC[C@H](C)[C@H](NC(=O)[C@H](CCCNC(=N)N)NC(=O)CNC(=O)[C@H](CC(C)C)NC(=O)[C@H](Cc1ccccc1)NC(=O)[C@H](CCCCN)NC(=O)[C@H](CO)NC(=O)[C@H](Cc1ccccc1)NC(=O)[C@H](Cc1c[nH]c2ccccc12)NC(=O)[C@@H]1CCCN1C(=O)[C@@H](NC(=O)[C@@H](N)Cc1ccccc1)C(C)C)C(=O)N[C@@H](CC(C)C)C(N)=O (H-FVPWFSKFLGRIL-NH2) | 1.5 µM (≈ 2.41 µg/mL) | 42% | 24 µM (≈ 38.6 µg/mL) | 1.5 µM (≈ 2.41 µg/mL) | 3 µM (≈ 4.83 µg/mL) | 12 µM (≈ 19.3 µg/mL) | 6% | 6 µM (≈ 9.65 µg/mL) | > 48 µM | 10% | 6 µM (≈ 9.65 µg/mL) | 3 µM (≈ 4.83 µg/mL) | 6 µM (≈ 9.65 µg/mL) | 1.5 µM (≈ 2.41 µg/mL) | 6 µM (≈ 9.65 µg/mL) | 6 µM (≈ 9.65 µg/mL) | 4.5% | 1.5 µM (≈ 2.41 µg/mL) | 3 µM (≈ 4.83 µg/mL) | 24 µM (≈ 38.6 µg/mL) | MIC (Saccharomyces cerevisiae): 6 µM (≈ 9.65 µg/mL); MIC (Candida albicans): 6 µM (≈ 9.65 µg/mL); hemolysis at 40 min, 24 µM [14]: 92%
CC(C)C[C@H](NC(=O)[C@H](CC(C)C)NC(=O)[C@H](CCCNC(=N)N)NC(=O)CNC(=O)[C@H](CC(C)C)NC(=O)[C@H](CC(C)C)NC(=O)[C@H](CCCCN)NC(=O)[C@H](CO)NC(=O)[C@H](CC(C)C)NC(=O)[C@H](Cc1c[nH]c2ccccc12)NC(=O)[C@H](CCC(N)=O)NC(=O)[C@H](CC(C)C)NC(=O)[C@@H](N)CC(C)C)C(N)=O (H-LLQWLSKLLGRLL-NH2) | 1.5 µM (≈ 2.33 µg/mL) | 73% | 12 µM (≈ 18.6 µg/mL) | 1.5 µM (≈ 2.33 µg/mL) | 3 µM (≈ 4.66 µg/mL) | 12 µM (≈ 18.6 µg/mL) | 9% | 6 µM (≈ 9.31 µg/mL) | 24 µM (≈ 37.2 µg/mL) | 25% | 24 µM (≈ 37.2 µg/mL) | 3 µM (≈ 4.66 µg/mL) | 6 µM (≈ 9.31 µg/mL) | 1.5 µM (≈ 2.33 µg/mL) | 12 µM (≈ 18.6 µg/mL) | 3 µM (≈ 4.66 µg/mL) | 4% | 1.5 µM (≈ 2.33 µg/mL) | 3 µM (≈ 4.66 µg/mL) | 6 µM (≈ 9.31 µg/mL) | MIC (Saccharomyces cerevisiae): 3 µM (≈ 4.66 µg/mL); MIC (Candida albicans): 6 µM (≈ 9.31 µg/mL); hemolysis at 40 min, 24 µM [14]: 100%
CC[C@H](C)[C@H](NC(=O)[C@H](CCCNC(=N)N)NC(=O)[C@H](CC(C)C)NC(=O)[C@H](CC(C)C)NC(=O)[C@H](Cc1ccccc1)NC(=O)[C@H](CCCCN)NC(=O)[C@H](CO)NC(=O)[C@H](Cc1ccccc1)NC(=O)[C@H](Cc1c[nH]c2ccccc12)NC(=O)[C@H](CCC(N)=O)NC(=O)[C@@H](NC(=O)[C@@H](N)Cc1ccccc1)C(C)C)C(=O)N[C@@H](CC(C)C)C(N)=O (H-FVQWFSKFLLRIL-NH2) | 3 µM (≈ 5.09 µg/mL) | 80% | > 48 µM | > 48 µM | 48 µM (≈ 81.4 µg/mL) | 48 µM (≈ 81.4 µg/mL) | 78% | 6 µM (≈ 10.2 µg/mL) | > 48 µM | 80% | > 48 µM | 6 µM (≈ 10.2 µg/mL) | > 48 µM | 48 µM (≈ 81.4 µg/mL) | 48 µM (≈ 81.4 µg/mL) | 48 µM (≈ 81.4 µg/mL) | 69% | 48 µM (≈ 81.4 µg/mL) | 6 µM (≈ 10.2 µg/mL) | > 48 µM | MIC (Candida albicans): > 48 µM; hemolysis at 40 min, 24 µM [14]: 83%
